Measured values as given in ChEMBL document CHEMBL3580633, “Benzoxaborole antimalarial agents. Part 4. Discovery of potent 6-(2-(alkoxycarbonyl)pyrazinyl-5-oxy)-1,3-dihydro-1-hydroxy-2,1-benzoxaboroles” (J Med Chem, 2015).

Legend:
Plasmodium falciparum = assay: Antimalarial activity against chloroquine-sensitive Plasmodium falciparum 3D7 cultured in human erythrocytes incubated for 48 hrs by [3H]-hypoxanthine incorporation assay; assay type: functional, organism-based
How it was run: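 3D7 parasites in human erythrocytes, RPMI-1640 with 0.5% Albumax II, […], 37 °C, 5% O2/5% CO2. Asynchronous cultures (0.5% parasitemia, 2% hematocrit) given 3-fold serial dilutions for 24 h. [3H]hypoxanthine then added for a further 24 h, and incorporation counted by scintillation. Normalised to drug-free infected cells. IC50 from at least three independent experiments.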

Plasmodium berghei [1] = assay: Antiplasmodial activity against Plasmodium berghei infected in Swiss Webster mouse assessed as mouse survival at 11 mg/kg, po dosed once daily for 4 consecutive days beginning 1 hr after initial infection and measured on day 9 post infection by Giemsa staining method; assay type: functional
How it was run: (§1)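 Female Swiss Webster mice (about 20 g) infected ip with 6 × 10^6 P. berghei-infected erythrocytes. Oral gavage once daily for 4 days, starting 1 h after infection. Vehicle PEG300/propylene glycol/water (55/25/20 by weight). Giemsa-smear parasitemia counted daily from day 4. Mice euthanised above 50% parasitemia. Survival followed to day 21, 5 mice per dose, chloroquine 30 mg/kg as reference.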

Plasmodium berghei [2] = assay: Antiplasmodial activity against Plasmodium berghei infected in Swiss Webster mouse assessed as mouse survival at 11 mg/kg, po dosed once daily for 4 consecutive days beginning 1 hr after initial infection and measured on day 10 post infection by Giemsa staining method; assay type: functional; how it was run: as §1
Plasmodium berghei [3] = assay: Antiplasmodial activity against Plasmodium berghei infected in Swiss Webster mouse assessed as mouse survival at 11 mg/kg, po dosed once daily for 4 consecutive days beginning 1 hr after initial infection and measured on day 7 post infection by Giemsa staining method; assay type: functional; how it was run: as §1
Plasmodium berghei [4] = assay: Antiplasmodial activity against Plasmodium berghei infected in Swiss Webster mouse assessed as mouse survival at 1 mg/kg, po dosed once daily for 4 consecutive days beginning 1 hr after initial infection and measured on day 5 post infection by Giemsa staining method; assay type: functional; how it was run: as §1
Liver microsome = assay: Stability in human liver microsomes assessed as compound remaining at 1 uM incubated for 1 hr in presence of NADPH by LC/MS/MS method; assay type: ADME
How it was run: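 Compound at 1 μM final (from a 1 mg/mL DMSO stock) was incubated with mouse or human liver microsomes (0.5 mg/mL protein) in 100 mM potassium phosphate, pH 7.4, at 37 °C with shaking, with or without 1 mM NADPH. Samples were taken over 0–120 min and tested in duplicate. Reactions were quenched with cold acetonitrile plus internal standard and analyzed by LC/MS/MS.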

Plasmodium berghei [5] = assay: Antiplasmodial activity against Plasmodium berghei infected in Swiss Webster mouse assessed as mouse survival at 11 mg/kg, po dosed once daily for 4 consecutive days beginning 1 hr after initial infection and measured on day 5 post infection by Giemsa staining method; assay type: functional; how it was run: as §1
Plasmodium berghei [6] = assay: Antiplasmodial activity against Plasmodium berghei infected in Swiss Webster mouse assessed as mouse survival at 3 mg/kg, po dosed once daily for 4 consecutive days beginning 1 hr after initial infection and measured on day 4 post infection by Giemsa staining method; assay type: functional; how it was run: as §1
Plasmodium berghei [7] = assay: Antiplasmodial activity against Plasmodium berghei infected in Swiss Webster mouse assessed as mouse survival at 100 mg/kg, po dosed once daily for 4 consecutive days beginning 1 hr after initial infection and measured on day 4 post infection by Giemsa staining method; assay type: functional; how it was run: as §1
[8] = Cmax in CD1 mouse at 5 mg/kg, po by HPLC coupled to tandem mass spectrometry; assay type: ADME, organism-based; parameters: dose 5 mg/kg, route oral; settings: in vivo
How it was run: (§2)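 Adult female CD-1 mice received 5 mg/kg by both the iv and the oral-gavage route. Two vehicles were used: PEG 400/dimethylacetamide/water (45/10/45, pH 5.8), or PEG 300/propylene glycol/water (55/25/20, pH 5.9). Blood samples were collected and drug was quantified by HPLC-tandem MS.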

[9] = Terminal half life in CD1 mouse at 5 mg/kg, po by HPLC coupled to tandem mass spectrometry; assay type: ADME, organism-based; settings: in vivo, read-out: beta t1/2 (converted)
How it was run: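 Adult female CD-1 mice were given oral gavage at 5 mg/kg in a formulated solution, either PEG 400/dimethylacetamide/water (45/10/45, pH 5.8) or PEG 300/propylene glycol/water (55/25/20, pH 5.9). Blood samples were analysed for drug by HPLC-tandem MS, and the terminal half-life was derived.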

Plasmodium berghei [10] = assay: Antiplasmodial activity against Plasmodium berghei infected in Swiss Webster mouse assessed as mouse survival at 33 mg/kg, po dosed once daily for 4 consecutive days beginning 1 hr after initial infection and measured on day 12 post infection by Giemsa staining method; assay type: functional
How it was run: (§3)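 Female Swiss Webster mice (about 20 g) were infected ip with 6 × 10^6 P. berghei-infected erythrocytes from a donor mouse. They were dosed by oral gavage once daily for 4 days, starting 1 h post-infection, in PEG 300/propylene glycol/water (55/25/20 by weight). Parasitemia was read daily on Giemsa smears from day 4, and mice were euthanized above 50% parasitemia. Percent survival was tracked to 21 days.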

Plasmodium berghei [11] = assay: Antiplasmodial activity against Plasmodium berghei infected in Swiss Webster mouse assessed as mouse survival at 3 mg/kg, po dosed once daily for 4 consecutive days beginning 1 hr after initial infection and measured on day 5 post infection by Giemsa staining method; assay type: functional; how it was run: as §1
Plasmodium berghei [12] = assay: Antiplasmodial activity against Plasmodium berghei infected in Swiss Webster mouse assessed as mouse survival at 1 mg/kg, po dosed once daily for 4 consecutive days beginning 1 hr after initial infection and measured on day 8 post infection by Giemsa staining method; assay type: functional; how it was run: as §1
Plasmodium berghei [13] = assay: Antiplasmodial activity against Plasmodium berghei infected in Swiss Webster mouse assessed as mouse survival at 33 mg/kg, po dosed once daily for 4 consecutive days beginning 1 hr after initial infection and measured on day 11 post infection by Giemsa staining method; assay type: functional; how it was run: as §3
Plasmodium berghei [14] = assay: Antiplasmodial activity against Plasmodium berghei infected in Swiss Webster mouse assessed as mouse survival at 100 mg/kg, po dosed once daily for 4 consecutive days beginning 1 hr after initial infection and measured on day 11 post infection by Giemsa staining method; assay type: functional; how it was run: as §1
Plasmodium berghei [15] = assay: Antiplasmodial activity against Plasmodium berghei infected in Swiss Webster mouse assessed as mouse survival at 11 mg/kg, po dosed once daily for 4 consecutive days beginning 1 hr after initial infection and measured on day 11 post infection by Giemsa staining method; assay type: functional; how it was run: as §1
[16] = Tmax in CD1 mouse at 5 mg/kg, po by HPLC coupled to tandem mass spectrometry; assay type: ADME, organism-based; settings: in vivo; how it was run: as §2
[17] = Clearance in CD1 mouse at 5 mg/kg, iv by HPLC coupled to tandem mass spectrometry; assay type: ADME, organism-based; settings: in vivo; how it was run: as §2
Jurkat = assay: Cytotoxicity against human Jurkat cells incubated for 72 hrs by MTT assay; assay type: cell-based
Plasmodium berghei [18] = assay: Antiplasmodial activity against Plasmodium berghei infected in Swiss Webster mouse assessed as mouse survival at 11 mg/kg, po dosed once daily for 4 consecutive days beginning 1 hr after initial infection and measured on day 6 post infection by Giemsa staining method; assay type: functional; how it was run: as §1
Plasmodium berghei [19] = assay: Antiplasmodial activity against Plasmodium berghei infected in Swiss Webster mouse assessed as mouse survival at 100 mg/kg, po dosed once daily for 4 consecutive days beginning 1 hr after initial infection and measured on day 12 post infection by Giemsa staining method; assay type: functional; how it was run: as §1
[20] = AUC (0 to infinity) in CD1 mouse at 5 mg/kg, iv by HPLC coupled to tandem mass spectrometry; assay type: ADME, organism-based; parameters: dose 5 mg/kg, route intravenous, time infinity; settings: in vivo; how it was run: as §2
[21] = Volume of distribution at steady state in CD1 mouse at 5 mg/kg, iv by HPLC coupled to tandem mass spectrometry; assay type: ADME, organism-based; settings: in vivo, read-out: Vdss; how it was run: as §2

Compound | IC50 (Plasmodium falciparum) | survival at 11 mg/kg (Plasmodium berghei [1]) | survival at 11 mg/kg (Plasmodium berghei [2]) | survival at 11 mg/kg (Plasmodium berghei [3]) | survival at 1 mg/kg (Plasmodium berghei [4]) | Stability (Liver microsome) | survival at 11 mg/kg (Plasmodium berghei [5]) | survival at 3 mg/kg (Plasmodium berghei [6]) | survival at 100 mg/kg (Plasmodium berghei [7]) | Cmax [8] | half-life [9] | survival at 33 mg/kg (Plasmodium berghei [10]) | survival at 3 mg/kg (Plasmodium berghei [11]) | survival at 1 mg/kg (Plasmodium berghei [12]) | survival at 33 mg/kg (Plasmodium berghei [13]) | survival at 100 mg/kg (Plasmodium berghei [14]) | survival at 11 mg/kg (Plasmodium berghei [15]) | Tmax [16] | IC50 (Jurkat) | survival at 11 mg/kg (Plasmodium berghei [18]) | other results
COC(=O)c1cnc(Oc2ccc3c(c2)B(O)OC3)cn1 | 1.9 nM | 80% | 80% | 100% | 100% | 0% | 100% | 100% | 100% | 160 ng/mL | 60 min | 20% | 100% | 40% | 100% | 100% | 80% | 15 min | 7.59 µM | 100% | clearance [17]: 208 mL/min/kg; survival at 100 mg/kg (Plasmodium berghei [19]): 100%; AUC(0-inf) [20]: 400 ng·h/mL; Vd [21]: 0.926 L/kg
O=C(O)c1cnc(Oc2ccc3c(c2)B(O)OC3)cn1 |  | 20% | 20% | 100% | 100% |  | 100% | 100% | 100% |  |  | 0% | 100% | 40% | 40% | 60% | 20% |  | > 100 µM | 100% | survival at 100 mg/kg (Plasmodium berghei [19]): 0%
NC(=O)c1cnc(Oc2ccc3c(c2)B(O)OC3)cn1 | 350 nM | 60% | 0% | 100% | 100% | 87% | 100% | 100% | 100% | 1380 ng/mL | 126 min |  | 100% | 40% |  |  |  | 15 min | 48.2 µM | 100% | clearance [17]: 37.7 mL/min/kg; AUC(0-inf) [20]: 2200 ng·h/mL; Vd [21]: 0.973 L/kg
O=C(O)c1ccc(Oc2ccc3c(c2)B(O)OC3)cn1 | 540 nM | 0% |  | 100% | 100% |  | 100% | 100% | 100% |  |  |  | 100% | 0% |  |  |  |  |  | 100% | 
